Screening results (PubChem BioAssay)
Pf gametocyte: kills late stage P. falciparum gametocytes. P. falciparum stage V gametocytes, ATP luminescence, 24 h. inhibition, % at 10.9 µM. actives 0.065% (n = 150,000);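 active means inhibition above the mean plus 3 SD of compounds within the control limits, set per campaign, cut at about 38% in these data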
MT stabilize HCS: microtubule stabilizers in HeLa cells | HeLa tubulin immunostaining HCS, 24 h; share of cells brighter than vehicle mean+2SD | % tubulin-high responders, % at 10 µM | actives 0.83% (n = 200,000) | AID 2205;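 active means plate Z-score above 3 for both tubulin-high and condensed-nucleus cell shares, with cell loss under 80%, at 10 µM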;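 further: anti alpha tubulin signal scored within the nucleus-defined area of each cell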
b-catenin transl: modulators of beta-catenin nuclear translocation; HeLa beta-catenin nuclear translocation, immunofluorescence imaging; nuclear translocation activity, % at 5 µM; actives 0.3% (n = 190,000);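 active means nuclear translocation activity above 50% at 5 µM, with a well cell count of 50 or more; inconclusive means wells under 50 cells across six images, flagged as toxic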;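 further: per-cell ratio of nuclear to cytoplasmic median beta-catenin stain intensity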
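Assay system: human HeLa cells, native beta-catenin; doses: 5 µM primary, 0.02–20 µM confirmation; incubation: compound treatment 24 h, 37°C, 5% CO2; technique: fluorescence imaging of beta-catenin antibody stain plus DAPI; measure: % activation, nuclear-to-cytoplasmic median beta-catenin signal ratio per cell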
WT yeast gro inh: growth inhibition of WT yeast, mitochondrial fusion screen; mitochondrial fusion phenotypic screen, WT strain; inhibition, % at 10 µM; actives 2.1% (n = 190,000); in the data active means inhibition above about 58%; tested in S. cerevisiae
Cl transport mod: modulates chloride dependent transport by human KCC2; Q9H2X9; KCC2 cells, thallium flux FluoZin-2 fluorescence; B-score of Tl+ flux slope (higher = more flux/activation; lower = inhibition) at 10 µM; actives 2.2% (n = 190,000); AID 1456;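 active means thallium flux slope and its plate-corrected score both differing from the plate sample mean at a set confidence after two filtering rounds, in either direction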;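 further: slope of fluorescence scaled to starting intensity during 10 to 20 s after thallium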
Target sequence (Q9H2X9 whole entry, looked up): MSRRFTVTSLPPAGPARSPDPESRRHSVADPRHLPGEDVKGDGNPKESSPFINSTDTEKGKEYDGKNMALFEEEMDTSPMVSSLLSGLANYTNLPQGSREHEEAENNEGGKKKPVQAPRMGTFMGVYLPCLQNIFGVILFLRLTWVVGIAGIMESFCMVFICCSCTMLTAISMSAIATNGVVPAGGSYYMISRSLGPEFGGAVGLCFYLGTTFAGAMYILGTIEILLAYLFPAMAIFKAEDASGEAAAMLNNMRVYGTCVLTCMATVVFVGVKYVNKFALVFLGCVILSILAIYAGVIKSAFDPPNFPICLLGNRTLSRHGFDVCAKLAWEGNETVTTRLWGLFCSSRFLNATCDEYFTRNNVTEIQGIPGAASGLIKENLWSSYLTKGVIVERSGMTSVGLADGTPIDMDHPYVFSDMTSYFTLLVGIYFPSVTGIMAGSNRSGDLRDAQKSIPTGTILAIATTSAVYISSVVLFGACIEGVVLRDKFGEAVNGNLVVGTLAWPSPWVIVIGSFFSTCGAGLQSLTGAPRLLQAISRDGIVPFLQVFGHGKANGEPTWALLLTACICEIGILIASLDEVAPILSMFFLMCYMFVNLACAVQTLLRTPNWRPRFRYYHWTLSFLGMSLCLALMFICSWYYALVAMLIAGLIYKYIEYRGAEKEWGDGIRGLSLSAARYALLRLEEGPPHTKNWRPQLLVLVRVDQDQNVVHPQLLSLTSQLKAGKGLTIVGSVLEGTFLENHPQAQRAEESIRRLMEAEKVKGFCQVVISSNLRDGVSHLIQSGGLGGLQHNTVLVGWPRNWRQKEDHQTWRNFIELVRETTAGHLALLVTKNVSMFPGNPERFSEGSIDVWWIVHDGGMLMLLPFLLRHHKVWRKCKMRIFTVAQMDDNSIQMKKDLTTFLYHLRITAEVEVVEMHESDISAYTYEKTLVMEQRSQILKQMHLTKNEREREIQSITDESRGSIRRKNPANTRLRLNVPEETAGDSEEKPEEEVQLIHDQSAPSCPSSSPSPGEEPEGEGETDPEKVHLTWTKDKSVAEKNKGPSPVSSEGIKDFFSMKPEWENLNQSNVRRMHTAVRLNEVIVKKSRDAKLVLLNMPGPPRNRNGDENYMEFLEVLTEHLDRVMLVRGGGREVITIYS
KCC2 sec1: confirmation of human KCC2 transport modulators; shares compounds with Cl transport mod; HEK293-KCC2, thallium flux, FluoZin2 fluorescence; hits give high values; normalised thallium flux (F/F0 slope) at 10 µM; actives 15% (n = 3,700);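 active means thallium flux slope above the same plate's solvent-only control mean plus 3 SD; inconclusive means the two replicate wells disagree; inactive means no significant difference from solvent-only control wells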
KCC2 bumet counter: thallium flux persisting under bumetanide in KCC2 cells, counter-screen secondary assay | HEK293-KCC2 + bumetanide/ouabain, thallium flux FluoZin2; hits give high values | actives 49% (n = 3,700) | shares compounds with Cl transport mod | normalized thallium flux at 10 µM | AID 1714;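 active means thallium entry rate above the same plate's blocked-transporter control wells by more than 3 SD; inconclusive means the two repeat wells disagree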;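 further: raw slope of fluorescence over initial fluorescence between 10 and 20 s after thallium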
KCC2 secondary2: confirmation of human KCC2 transport modulators | shares compounds with Cl transport mod | HEK293-KCC2, thallium flux FluoZin2 fluorescence; actives lie on both sides; F/F0 rise rate, 10–20 s post-thallium | normalized thallium flux at 10 µM | actives 23% (n = 3,700);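 active means thallium flux slope more than 3 SD above or below the plate's solvent-only control mean, mostly below; inconclusive means the two repeat wells disagreed; inactive means no significant shift from solvent-only controls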
HEK counter1: parental HEK flux effect, counter-screen; shares compounds with Cl transport mod; HEK293 parental cells, thallium flux FluoZin2, ouabain; baseline-ratio fluorescence slope, 10–20 s after thallium; thallium flux rate (normalised fluorescence) at 10 µM; actives 46% (n = 3,700);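 active means thallium flux rate significantly above the same plate's solvent-only control wells, beyond their mean plus 3 SD; inconclusive means the two replicate wells gave conflicting results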
KCC2 ouabain: KCC2 (human) modulation, ouabain retest. shares compounds with Cl transport mod. HEK293-KCC2, thallium flux FluoZin2 fluorescence; bidirectional: low = inhibitor, high = activator. raw Tl+ flux slope (below DMSO = inhibition, above = activation) at 10 µM. actives 48% (n = 3,700);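 active means thallium flux slope beyond 3 SD from same-plate DMSO control mean in most replicates, usually higher, sometimes lower; inconclusive means repeat tests gave conflicting results; inactive means no significant difference from controls in most replicates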;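 further: slope of initial-normalized fluorescence between seconds 10 and 20 after thallium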
HEK counter2: acts in parental HEK cells, second KCC2 counter-screen; shares compounds with Cl transport mod; actives 33% (n = 3,700); thallium flux slope at 10 µM; HEK293 parental, thallium flux FluoZin-2 fluorescence slope;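 active means thallium flux slope above the same plate's solvent-control mean plus 3 SD in both duplicate wells; inconclusive means duplicate wells that disagreed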;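 further: run without ouabain in cells lacking the KCC2 cotransporter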
Of the large screens only hits and unclear results are named; the others gave an inactive call (follow-up assays come after a bar, where shown). A selection: hits, their analogues and other compounds. The true share with any hit is near 4%.

CC1(C)OC(C(O)(c2ccccc2)c2ccccc2)[C@@H](C(O)(c2ccccc2)c2ccccc2)O1 (stereo not given in full)	none (no result: MT stabilize HCS, b-catenin transl, WT yeast gro inh, Cl transport mod)
O=C(NCC1CC1)[C@@H]1C[C@H]1[C@@H](NP(=O)(c1ccccc1)c1ccccc1)c1ccccc1	none (no result: Pf gametocyte, b-catenin transl)
CC1CCCCC1NCC(=O)NCc1ccc(F)cc1 (stereo not given)	none (no result: Cl transport mod)
C(=N\Nc1ccccn1)/c1ccc2c(c1)OCCO2	none
CCOCCCNC(=O)c1ccc2c(c1)OCO2	none (no result: Pf gametocyte, b-catenin transl)
Cc1ccccc1C(=O)NN(C)c1nc2ccccc2nc1C(F)(F)F	none (no result: b-catenin transl, Cl transport mod)
CCOC(=O)c1cc(-c2ccccc2)n(CC2CC(c3ccc(OC)cc3)=NO2)n1 (stereo not given)	none (no result: MT stabilize HCS, b-catenin transl, WT yeast gro inh, Cl transport mod)
Cc1cc(C)n2c(Br)c(CSc3nc4ccccc4s3)nc2n1	Cl transport mod -3.7 | KCC2 sec1 inactive | KCC2 bumet counter inactive | KCC2 secondary2 0.027 | HEK counter1 0.0061 | KCC2 ouabain 0.016 | HEK counter2 inactive
Cc1c(-c2ccccc2)oc2c(C(=O)OCC(=O)Nc3ccc(C(N)=O)cc3)cccc2c1=O	Cl transport mod -5 (no result: b-catenin transl) | KCC2 sec1 inactive | KCC2 bumet counter inactive | KCC2 secondary2 inactive | HEK counter1 inconclusive | KCC2 ouabain 0.016 | HEK counter2 inactive
Brc1ccc2[nH]c3c(c2c1)CCC3	none (no result: MT stabilize HCS, WT yeast gro inh)
Cc1ccc(S(=O)(=O)N2CC(O)CC2C(=O)OCC(=O)c2ccccc2Cl)cc1C (stereo not given)	Cl transport mod -4.1 | KCC2 sec1 inconclusive | KCC2 bumet counter inactive | KCC2 secondary2 inactive | HEK counter1 inactive | KCC2 ouabain 0.015 | HEK counter2 inactive
Cc1cc(/C=C2\SC(=S)NC2=O)c(C)n1C1CC1	Cl transport mod 5.6 | KCC2 sec1 inactive | KCC2 bumet counter 0.029 | KCC2 secondary2 0.025 | HEK counter1 0.015 | KCC2 ouabain 0.025 | HEK counter2 0.011
Cc1cccc(Nc2nnc(SCC(=O)c3ccc(Br)s3)s2)c1C	Cl transport mod -4.3 | KCC2 sec1 inconclusive | KCC2 bumet counter inconclusive | KCC2 secondary2 0.027 | HEK counter1 inactive | KCC2 ouabain 0.011 | HEK counter2 inactive
S=c1[nH]nc(C(c2ccccc2)C2CCCCC2)o1 (stereo not given)	none (no result: MT stabilize HCS, WT yeast gro inh)
CC1Cc2ccccc2N1C(=O)CSc1ncc(-c2ccc(F)cc2)n1C (stereo not given)	Cl transport mod -4.2 (no result: b-catenin transl) | KCC2 sec1 inactive | KCC2 bumet counter inactive | KCC2 secondary2 0.024 | HEK counter1 0.006 | KCC2 ouabain 0.013 | HEK counter2 inconclusive
COc1ccc(CCNC(=O)CCCN2C(=O)c3ccccc3C2=O)cc1	none
Cc1nonc1CN(C)C(=O)CC1C(=O)NCCN1Cc1cccc(C(F)(F)F)c1 (stereo not given)	none
COC(=O)CSc1nc(N)c2c3c(sc2n1)CCCC3	none (no result: Pf gametocyte)
COc1ccc(OCC(=O)N/N=c2\oc3c(OC)cccc3cc2C(N)=O)cc1	none
COc1ccccc1C(=O)N(NC(=O)Oc1ccccc1)C(C)(C)C	none
COc1ccc(NC(=O)CN2CCC3(O)CCCCC3C2c2cc(OC)ccc2OC)cc1 (stereo not given)	none (no result: Pf gametocyte)
CN(C)CC(O)COc1cccc(OCC(O)CN(C)C)c1 (stereo not given)	none (no result: Pf gametocyte, Cl transport mod) | KCC2 sec1 inactive | KCC2 bumet counter inactive | KCC2 secondary2 inactive | HEK counter1 inactive | KCC2 ouabain inactive | HEK counter2 inactive
O=C(CSc1nc2ccccc2c(=O)n1-c1ccc(F)cc1)Nc1ccc(N2CCOCC2)cc1	none (no result: Pf gametocyte)
C=CCS/C(N)=N\N=C\c1cc(Br)cc([N+](=O)[O-])c1O	none (no result: MT stabilize HCS, WT yeast gro inh)
CCOc1ccc(/C=N/Nc2nc(C)cs2)c(O)c1	none (no result: MT stabilize HCS, b-catenin transl, WT yeast gro inh, Cl transport mod)
O=c1c(/C=N/OCc2ccc(Cl)cc2Cl)c[nH]n1-c1cccc(Cl)n1	Cl transport mod 36.6 | KCC2 sec1 inactive | KCC2 bumet counter 0.0774 | KCC2 secondary2 0.0746 | HEK counter1 0.0711 | KCC2 ouabain 0.0735 | HEK counter2 0.0662
CN1CCN(CC(=O)Nc2nc(-c3ccccc3)cs2)CC1	none (no result: Cl transport mod) | KCC2 sec1 inactive | KCC2 bumet counter 0.00874 | KCC2 secondary2 inactive | HEK counter1 inactive | KCC2 ouabain inactive | HEK counter2 inactive
Cc1c(C(=O)NCc2cccs2)oc2ccc(S(=O)(=O)N3CCOCC3)cc12	none (no result: Pf gametocyte)
COc1cc(C(=O)NC(=S)NNC(=O)c2ccc3c(c2)OCO3)cc(OC)c1OC	Cl transport mod 5.1 (no result: MT stabilize HCS, WT yeast gro inh) | KCC2 sec1 inactive | KCC2 bumet counter 0.013 | KCC2 secondary2 inactive | HEK counter1 inconclusive | KCC2 ouabain inconclusive | HEK counter2 inactive
c1ccc(-c2csc(Cc3nnc4n3CCCCC4)n2)cc1	none | KCC2 sec1 inactive | KCC2 bumet counter inactive | KCC2 secondary2 inactive | HEK counter1 inactive | KCC2 ouabain 0.014 | HEK counter2 inactive
COC(=O)Nc1sc(C(=O)N(C)C)c(C)c1C(=O)OC	none (no result: Pf gametocyte)
O=S(=O)(O)c1nc2ccccc2[nH]1	none (no result: MT stabilize HCS, WT yeast gro inh)
CCOC(=O)N1CCN(C(=S)NC(=O)c2ccc(Br)cc2)CC1	Cl transport mod 17 | KCC2 sec1 0.023 | KCC2 bumet counter 0.059 | KCC2 secondary2 inactive | HEK counter1 inconclusive | KCC2 ouabain inactive | HEK counter2 0.013
COc1ccccc1OCC(=O)N1CC2(C)CC1CC(C)(C)C2 (stereo not given)	Cl transport mod 4.98 (no result: Pf gametocyte) | KCC2 sec1 inactive | KCC2 bumet counter inactive | KCC2 secondary2 inactive | HEK counter1 inactive | KCC2 ouabain inactive | HEK counter2 inactive
Cc1ccc(S(=O)(=O)N(C)c2nc3ccccc3[nH]c2=S)cc1	Cl transport mod 89 (no result: MT stabilize HCS, WT yeast gro inh) | KCC2 sec1 0.039 | KCC2 bumet counter 0.087 | KCC2 secondary2 inconclusive | HEK counter1 0.065 | KCC2 ouabain 0.065 | HEK counter2 0.019
O=C(O)CCNc1cc2ccccc2cc1C(=O)O	Cl transport mod 5.6 (no result: Pf gametocyte) | KCC2 sec1 inactive | KCC2 bumet counter inactive | KCC2 secondary2 inactive | HEK counter1 inactive | KCC2 ouabain inactive | HEK counter2 inactive
C/C(=N\NC(=O)c1ccc(Cl)cc1)c1cccs1	Cl transport mod 25.2 | KCC2 sec1 inactive | KCC2 bumet counter 0.0396 | KCC2 secondary2 0.0496 | HEK counter1 0.0337 | KCC2 ouabain 0.0406 | HEK counter2 0.029
Fc1cccc(Cl)c1CSc1nnc(CNc2ccccc2)o1	Cl transport mod -3.5 (no result: Pf gametocyte) | KCC2 sec1 inactive | KCC2 bumet counter inactive | KCC2 secondary2 inactive | HEK counter1 0.0058 | KCC2 ouabain 0.014 | HEK counter2 inconclusive
O=C(Nc1ccccc1)c1ccccc1NS(=O)(=O)c1ccc(Cl)s1	none (no result: Pf gametocyte, Cl transport mod)
COc1ccc(Cn2nnnc2C(CC(C)C)N2CCN(c3ccccc3)CC2)cc1 (stereo not given)	none (no result: Pf gametocyte, Cl transport mod) | KCC2 sec1 inactive | KCC2 bumet counter inactive | KCC2 secondary2 inactive | HEK counter1 inactive | KCC2 ouabain inactive | HEK counter2 inactive
